The source made the active and inactive calls. No cut-off for these calls is given here.
Key:
[1] = tested on: Human immunodeficiency virus 1; test: Reactivation of latent HIV1 infected in human U1 cells assessed as increase in p24 production after 48 hrs by ELISA; assay type: functional, organism-based; settings: Human immunodeficiency virus 1, U1, 48 h; read-out: EC50
[2] = tested on: Human immunodeficiency virus 1; test: Reactivation of latent HIV1 infected in human U1 cells assessed as increase in p24 production after 48 hrs by ELISA relative to vorinostat; assay type: functional
Outline: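 U1 cells at 2x10^5 cells/ml incubated with a range of concentrations at 37 °C for 48 h. Supernatant p24 measured by HIV p24 ELISA. EC50 ± SD derived from 3 independent experiments.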

[3] = Cytotoxicity against human U937 cells assessed as reduction in cell viability after 48 hrs by CellTiter-Glo luminescent cell viability assay; assay type: cell-based, U-937
Outline: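 U937 cells (HIV-1-negative parental line of U1) at 2x10^5 cells/ml exposed to a range of concentrations for 48 h at 37 °C. Viability read by CellTiter-Glo luminescence. CC50 ± SD derived from 3 independent experiments.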

[4] = Selectivity index, ratio of CC50 for human U937 cells to EC50 for reactivation of latent HIV1 infected in human U1 cells; settings: U937 cells (CC50) and latent HIV-1 infected U1 cells (EC50)
[5] = tested on: Human immunodeficiency virus 1; test: Reactivation of latent HIV1 infected in human J-Lat A2 cells assessed as increase in GFP positive cells at 1 uM after 72 hrs by flow cytometric analysis; assay type: functional, organism-based
Outline: (§1)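 J-Lat (A2) cells, 1x10^6 cells/well, incubated with the test agent at 37 °C for 72 h. GFP-expressing cells and percent viable cells measured by flow cytometry. Two independent experiments.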

[6] = Cytotoxicity against human J-Lat (A2) cells assessed as effect on cell viability at 1 uM after 72 hrs by flow cytometric analysis; assay type: cell-based; outline: as §1
[7] = tested on: Human immunodeficiency virus 1; test: Reactivation of latent HIV1 infected in human U1 cells/uninfected U937 cell mixture assessed as reduction in proviral DNA level at 0.57 uM supplemented with fresh medium containing compound every 3 days for 18 days measured post last dose by PCR analysis; assay type: functional, organism-based
Outline: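 U1/U937 (1:4) cultures treated for 18 days with T20 present and refed with compound every 3 days. HIV-1 pol DNA (200 bp) amplified by PCR for 30 cycles, with B2M (779 bp, 25 cycles) as internal control. Products run on 2% agarose gels and densitometry expressed as the treated/DMSO ratio.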

[8] = Cytotoxicity against human Jurkat cells assessed as reduction in cell viability after 72 hrs by CellTiter-Glo luminescent cell viability assay; assay type: cell-based
[9] = tested on: Human immunodeficiency virus 1; test: Reactivation of latent HIV1 infected in human U1 cells/uninfected U937 cell mixture assessed as increase in p24 production at 0.57 uM supplemented with fresh medium containing compound every 3 days for 18 days and subsequent dosing at day 18 post dose measured on day 21 by ELISA
[10] = tested on: Human immunodeficiency virus 1; test: Synergistic reactivation of latent HIV1 infected in human U1 cells assessed as increase in p24 production after 48 hrs in presence of HDAC inhibitor TPB by ELISA; assay type: functional, organism-based; settings: Human immunodeficiency virus 1, U1, 48 h
[11] = tested on: Human immunodeficiency virus 1; test: Synergistic reactivation of latent HIV1 infected in human J-Lat A2 cells assessed as increase in GFP positive cells after 72 hrs in presence of HDAC inhibitor TPB by flow cytometric analysis relative to control; assay type: functional
Outline: (§2)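 J-Lat (A2) cells express GFP on latent HIV-1 activation; 1x10^6 cells/well incubated with LRA(s), alone or in pairs (HDAC inhibitor TPB 0.3 µM or TPyB 1.0 µM), at 37 °C for 72 h; GFP+ cell frequency by flow cytometry; two independent experiments, one-tailed t-test.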

[12] = tested on: Human immunodeficiency virus 1; test: Reactivation of latent HIV1 infected in human J-Lat A2 cells assessed as increase in GFP positive cells at 80 pM after 72 hrs by flow cytometric analysis relative to control; assay type: functional; outline: as §2
[13] = Cytotoxicity against human J-Lat (A2) cells assessed as effect on cell viability at 80 pM after 72 hrs by flow cytometric analysis; assay type: cell-based
Outline: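 J-Lat (A2) cells, 1x10^6 cells/well, exposed to LRA(s) at 37 °C for 72 h; percent viable cells read by flow cytometry, two independent experiments.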

[14] = tested on: Human immunodeficiency virus 1; test: Synergistic reactivation of latent HIV1 infected in human PBMC assessed as reduction in HIV1 DNA at 20 pM after 6 days in presence of HDAC inhibitor TPB by SYBR green dye based RT-PCR analysis relative to control; assay type: functional
[15] = tested on: Human immunodeficiency virus 1; test: Synergistic reactivation of latent HIV1 infected in human PBMC assessed as reduction in frequency of HIV1 latently infected CD4+ cells at 20 pM preincubated for 6 days followed by PHA-stimulation measured after 48 hrs in presence of HDAC inhibitor TPB by ELISA; assay type: functional
[16] = tested on: Human immunodeficiency virus 1; test: Reactivation of latent HIV1 infected in human U1 cells/uninfected U937 cell mixture assessed as increase in p24 production at 26 pM supplemented with fresh medium containing compound every 3 days for 18 days measured at day 9 post dose by ELISA; assay type: functional, organism-based
Outline: (§3)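 U1 and U937 cells mixed 1:4 (1x10^5 cells/ml) with LRA(s) (GM 26 pM, TPyB 0.57 µM) or DMSO, plus T20 1 µg/ml, for 18 days. p24 in supernatant read by ELISA every 3 days, after which medium with compound was renewed and cells reset to 1x10^5/ml. At day 18, part of the cells got GM 129 pM for 72 h and were read on day 21.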

[17] = tested on: Human immunodeficiency virus 1; test: (§4) Synergistic reactivation of latent HIV1 infected in human U1 cells/uninfected U937 cell mixture assessed as increase in p24 production at 26 pM supplemented with fresh medium containing compound every 3 days for 18 days measured at day 6 post dose in presence of HDAC inhibitor TPyB by ELISA; assay type: functional, organism-based; outline: as §3
[18] = tested on: Human immunodeficiency virus 1; test: Reactivation of latent HIV1 infected in human U1 cells/uninfected U937 cell mixture assessed as p24 level at 26 pM supplemented with fresh medium containing compound every 3 days for 18 days measured at day 18 post dose by ELISA; assay type: functional; outline: as §3
[19] = tested on: Human immunodeficiency virus 1; test: (§5) Synergistic reactivation of latent HIV1 infected in human U1 cells/uninfected U937 cell mixture assessed as p24 level at 26 pM supplemented with fresh medium containing compound every 3 days for 18 days measured at day 6 post dose in presence of HDAC inhibitor TPyB by ELISA; assay type: functional; outline: as §3
[20] = tested on: Human immunodeficiency virus 1; test: Reactivation of latent HIV1 infected in human U1 cells/uninfected U937 cell mixture assessed as increase in p24 production at 26 pM supplemented with fresh medium containing compound every 3 days for 18 days and subsequent dosing at 129 pM at day 18 post dose measured on day 21 by ELISA; assay type: functional, organism-based; outline: as §3
[21] = tested on: Human immunodeficiency virus 1; test: as §4, with “days and subsequent dosing at 129 pM” for “days measured”, “day 18” for “day 6”, “dose measured on day 21” for “dose”; assay type: functional, organism-based; outline: as §3
[22] = tested on: Human immunodeficiency virus 1; test: as §5, with “reduction in proviral DNA” for “p24”, “measured” for “measured at day 6”, “post last” for “post”, “PCR analysis relative to control” for “ELISA”; assay type: functional
Outline: (§6)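 Cells from the 18-day U1/U937 (1:4) co-culture with LRA(s) or DMSO plus T20 were tested for proviral DNA by PCR of HIV-1 pol (200 bp, 30 cycles), with B2M (779 bp, 25 cycles) as internal control. Products run on 2% agarose and quantified by densitometry; values are ratios of treated to DMSO.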

[23] = tested on: Human immunodeficiency virus 1; test: Reactivation of latent HIV1 infected in human U1 cells/uninfected U937 cell mixture assessed as reduction in proviral DNA level at 26 pM supplemented with fresh medium containing compound every 3 days for 18 days measured post last dose by PCR analysis; assay type: functional, organism-based; outline: as §6
PBMC [24] = test: Induction of IFNgamma1 production in human PBMC at 2000 pM after 2 days by ELISA (reference value: 29 pg/ml); assay type: cell-based; settings: 48 h, 0.002 µM
PBMC [25] = test: Induction of IFNgamma1 production in human PBMC at 20 pM after 2 days by ELISA (reference value: 29 pg/ml); assay type: cell-based; settings: 48 h
PBMC [26] = test: Induction of IFNgamma1 production in human PBMC at 2000 pM after 2 days in presence of 3 uM HDAC inhibitor TPB by ELISA (reference value: 26 pg/ml); assay type: cell-based; settings: 48 h, 0.002 µM
PBMC [27] = test: Induction of IFNgamma1 production in human PBMC at 20 pM after 2 days in presence of 3 uM HDAC inhibitor TPB by ELISA (reference value: 26 pg/ml); assay type: cell-based; settings: 48 h
PBMC [28] = test: Induction of IFNgamma1 production in human PBMC at 2000 pM after 2 days in presence of 1 uM HDAC inhibitor TPB by ELISA (reference value: 27 pg/ml); assay type: cell-based; settings: 48 h, 0.002 µM
PBMC [29] = test: Induction of IFNgamma1 production in human PBMC at 20 pM after 2 days in presence of 1 uM HDAC inhibitor TPB by ELISA (reference value: 27 pg/ml); assay type: cell-based; settings: 48 h
PBMC [30] = test: Induction of IFNgamma1 production in human PBMC at 2000 pM after 2 days in presence of 0.3 uM HDAC inhibitor SAHA by ELISA (reference value: 25 pg/ml); assay type: cell-based; settings: 48 h, 0.002 µM
PBMC [31] = test: Induction of IFNgamma1 production in human PBMC at 20 pM after 2 days in presence of 0.3 uM HDAC inhibitor SAHA by ELISA (reference value: 25 pg/ml); assay type: cell-based; settings: 48 h
PBMC [32] = test: Induction of T-cell activation in human PBMC assessed as increase in CD69 expression at 3 nM measured after 1 day in presence of HDAC inhibitor TPyB by flow cytometric method; assay type: cell-based; settings: 24 h, 0.003 µM
PBMC [33] = test: Induction of T-cell activation in human PBMC assessed as increase in CD69 expression at 3 nM measured after 1 day in presence of HDAC inhibitor vorinostat by flow cytometric method; assay type: cell-based; settings: 24 h, 0.003 µM
[34] = tested on: Human immunodeficiency virus 1; test: Ratio of EC50 for reactivation of latent HIV1 infected in human U1 cells to EC50 for synergistic reactivation of latent HIV1 infected in human U1 cells in presence of HDAC inhibitor TPB; assay type: functional
[35] = tested on: Human immunodeficiency virus 1; test: Synergistic reactivation of latent HIV1 infected in human U1 cells assessed as increase in p24 production after 48 hrs in presenc of HDAC inhibitor TPB by ELISA relative to vorinostat; assay type: functional

In the case of `CC(=O)Nc1ccc(C(=O)Nc2nc(-c3cccs3)ccc2N)cc1`, the EC50 [1] is reported as 5.7 µM, the “fold change (FC)” value [2] is reported as 1.3 and the CC50 at 48 h [3] is reported as 47.3 µM. The selectivity ratio [4] was 8.2, the Activity [5] was “Active” and the Activity [6] was “Non-Toxic”. The Activity [7] was “Active”, the CC50 at 72 h [8] was 44.3 µM and the Activity [9] was “Active”.
With `C=C(C)[C@@]12C[C@@H](COC(=O)c3ccccc3)[C@@]34OC5(O[C@@H]1[C@@H]3[C@@H]1O[C@]1(CO)[C@@H](O)[C@@]1(O)[C@H]4[C@H]([C@H](C)[C@@H]1OC(=O)c1ccccc1)[C@H](C)CCCCCC[C@H]5O)O2` [GNIDIMACRIN] the EC50 [1] was 1.8e-05 µM, the “fold change (FC)” value [2] was 12.3 and the CC50 at 48 h [3] was 4.2 to 4.8 µM. It also gave a selectivity ratio [4] of 260000 to 750000, an EC50 [10] of 5.6 pM and an Activity [11] of 21%. The Activity [12] was >5%, the Activity [13] was “Non-Toxic” and the “fold change (FC)” value [14] was 1.8. The “fold change (FC)” value [15] was >3, the Activity [16] was “Active” and the Activity [17] was “Active”. For the same molecule, the Activity [18] was 49 pg/mL, the Activity [19] was 12 pg/mL and the Activity [20] was “inactive”. The Activity [21] was “inactive”, the “fold change (FC)” value [22] was 10 and the Activity [23] was “Active”. The Activity (PBMC [24]) was 164 pg/mL, the Activity (PBMC [25]) was 35 pg/mL and the Activity (PBMC [26]) was 42 pg/mL. For the same molecule, the Activity (PBMC [27]) was 32 pg/mL, the Activity (PBMC [28]) was 47 pg/mL and the Activity (PBMC [29]) was 34 pg/mL. For the same molecule, the Activity (PBMC [30]) was 39 pg/mL, the Activity (PBMC [31]) was 30 pg/mL and the Activity (PBMC [32]) was “Toxic”. For the same molecule, the Activity (PBMC [33]) was “Toxic”, the “Ratio EC50” value [34] was >3 and the “fold change (FC)” value [35] was 13.8. For the same molecule, the CC50 at 72 h [8] was 5.3 µM.
